Results collected from several papers.
Lines come from different studies, so protocols differ.
Target: Serine/threonine-protein kinase DCLK1 (DCLK1, Homo sapiens, UniProt O15075)
One construct used (O15075 1-740): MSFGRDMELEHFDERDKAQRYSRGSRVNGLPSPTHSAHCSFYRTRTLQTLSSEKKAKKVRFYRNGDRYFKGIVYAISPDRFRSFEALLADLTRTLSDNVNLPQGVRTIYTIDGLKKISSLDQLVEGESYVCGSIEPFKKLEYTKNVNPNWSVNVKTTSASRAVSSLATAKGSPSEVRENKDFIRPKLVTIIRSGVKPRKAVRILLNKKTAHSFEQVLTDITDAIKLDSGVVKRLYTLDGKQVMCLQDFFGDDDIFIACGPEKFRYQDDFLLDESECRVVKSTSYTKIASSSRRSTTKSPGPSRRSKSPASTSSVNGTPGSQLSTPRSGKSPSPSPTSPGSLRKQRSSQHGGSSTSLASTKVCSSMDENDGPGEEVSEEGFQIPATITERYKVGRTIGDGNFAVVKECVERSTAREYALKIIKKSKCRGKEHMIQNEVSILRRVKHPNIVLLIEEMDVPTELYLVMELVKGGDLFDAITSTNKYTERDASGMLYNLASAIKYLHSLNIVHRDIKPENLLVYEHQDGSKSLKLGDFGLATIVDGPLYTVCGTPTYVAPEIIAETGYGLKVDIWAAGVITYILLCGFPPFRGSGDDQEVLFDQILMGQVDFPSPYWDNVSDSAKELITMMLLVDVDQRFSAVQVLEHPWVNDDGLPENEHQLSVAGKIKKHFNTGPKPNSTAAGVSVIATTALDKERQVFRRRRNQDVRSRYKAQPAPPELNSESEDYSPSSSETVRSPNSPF

`C[C@H]1CC[C@H](n2c3cnccc3c3cnc(Nc4ccc5c(n4)CCN(C(=O)CO)C5)nc32)CC1` has a remaining signal of 75% (cell-free assay; 1 µM).
`C=CC(=O)N1CCC([C@@H]2CCNc3c(C(N)=O)c(-c4ccc(Oc5ccccc5)cc4)nn32)CC1` gave an inhibition of 41% (enzyme activity, inhibitor; 1 µM).
The remaining binding of `COc1ccc2oc(-c3ccc4nc(N)oc4c3)c/c(=N\c3ccccc3NC(=O)CCN)c2c1` is reported as 96% (binding; 1 µM).
`CC(C)S(=O)(=O)c1ccc2nccc(Nc3ccc4sc(C5CCCC5)nc4c3)c2c1` gave an activity vs control of 102% (enzyme activity, inhibitor; 1 µM).
The inhibition of `CC#CC(=O)N1CCC[C@H]1c1nc(-c2ccc(C(=O)Nc3ccccn3)cc2)c2c(N)nccn12` is reported as 15% (enzyme activity, inhibitor; 1 µM).
For `CN1CCN(C(=O)c2ccc(NC(=O)Nc3ccc(N(C)c4ccnc(Nc5ccc(CS(C)(=O)=O)cc5)n4)cc3)cc2)CC1`, the remaining binding was 97% (binding, competition with immobilised ligand; 1 µM).
`CCCCC(=O)Nc1ccc(-c2ccc3ncn(CCC)c(=O)c3c2)cn1` gave a remaining binding of 68% (binding, competition with immobilised ligand; 0.5 µM).
For `N#Cc1ccc(NC(=O)Nc2ccccc2)cc1`, the remaining binding was 91% (cell-free assay, competition with immobilised ligand; 25 µM).
The remaining signal of `C1=C/COCc2cc(ccc2OCCN2CCCC2)Nc2nccc(n2)-c2cccc(c2)COC/1` is reported as 100% (cell-free assay; 0.1 µM).
